Experimental data reported in ChEMBL document CHEMBL3232953, “Synthesis, characterization and anti-proliferative activity of heterocyclic hypervalent organoantimony compounds” (Eur J Med Chem, 2014).

What was measured:
[1] = tested on: A549; experiment: Antiproliferative activity against human A549 cells after 48 hrs by CCK-8 assay; type: functional, cell-based; settings: A549, 48 h
How it was run: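 A549 cells in RPMI1640 with 10% newborn calf serum and 1% penicillin-streptomycin at 37 °C, 5% CO2. Seeded 5 × 10³ cells/well, compounds added after 12 h from DMSO stocks diluted in medium (final DMSO < 0.1% v/v). After 48 h, CCK-8 added for 2 h and OD read at 490 nm. IC50 by Probit regression of inhibition ratio against concentration. At least three experiments.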

[2] = tested on: A549; experiment: Antiproliferative activity against human A549 cells at 30 uM after 24 to 72 hrs by CCK-8 assay; type: functional
How it was run: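 Time course in A549 cells seeded 5 × 10³ cells/well. Compounds tested at 1, 3, 10 and 30 […] for the periods shown, with final DMSO < 0.1%. Viability by CCK-8 (2 h, OD 490 nm). Mean ± S.D. of three experiments done in triplicate, one-way ANOVA against 24 h and 48 h.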

SMILES | IC50 [1] [µM] | inhibition at 30 µM [2] [%]
CC(C)(C)N(Cc1ccccc1Br)Cc1ccccc1Br | > 30 | –
Brc1ccccc1CN(Cc1ccccc1Br)C1CCCCC1 | > 30 | 9.39
Brc1ccccc1CN(Cc1ccccc1Br)c1ccccc1 | > 30 | –
